# ChEMBL document CHEMBL5154784, “Design, Synthesis, Biological Evaluation, and Computational Studies of Novel Ureidopropanamides as Formyl Peptide Receptor 2 (FPR2) Agonists to Target the Resolution of Inflammation in Central Nervous System Disorders” (J Med Chem, 2022)
# Legend:
# [1] = target: T1, N-formyl peptide receptor 2 (Homo sapiens, UniProt P25090); assay: Agonist activity at human FPR2 transfected in human HL-60 cells assessed as increase in calcium mobilization measured every 5 seconds for 240 secs by Fluo-4-AM dye based fluorescence assay; assay type: functional, cell-based
# T1 sequence (P25090 whole entry): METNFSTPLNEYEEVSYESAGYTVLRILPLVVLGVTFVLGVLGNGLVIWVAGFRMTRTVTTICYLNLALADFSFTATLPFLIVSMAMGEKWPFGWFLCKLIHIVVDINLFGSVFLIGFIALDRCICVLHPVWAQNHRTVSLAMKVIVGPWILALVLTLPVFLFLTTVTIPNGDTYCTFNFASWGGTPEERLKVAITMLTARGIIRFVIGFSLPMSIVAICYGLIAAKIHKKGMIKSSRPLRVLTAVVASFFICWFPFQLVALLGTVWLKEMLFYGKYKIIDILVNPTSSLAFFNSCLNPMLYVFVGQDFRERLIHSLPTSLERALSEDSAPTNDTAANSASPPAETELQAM
# [2] = target: T1, N-formyl peptide receptor 2; assay: Antagonist activity at human FPR2 transfected in human HL-60 cells assessed as inhibition of WKYMVM-induced intracellular calcium mobilization preincubated for 10 mins followed by WKYMVM addition measured every 5 seconds for 240 secs by Fluo-4-AM dye based fluorescence assay; assay type: functional, cell-based
# Method in brief: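 Fluo-4-loaded FPR2-HL60 cells pre-incubated 10 min with compound (1% DMSO final), then challenged with 5 nM WKYMVM. Maximum change over baseline taken as response. IC50 by four-parameter logistic regression of at least 5–6 point curves.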
# [3] = Metabolic stability in rat liver microsomes assessed as compound remaining at 10 uM preincubated for 10 mins followed by NADPH addition and measured after 30 mins by HPLC analysis; assay type: ADME, Microsome; conditions: time 40 min, read-out: Stability
# Method in brief: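 Rat liver microsomes (1.0 mg/mL protein), compound 10 μM final in 100 mM potassium phosphate pH 7.4, pre-incubated 10 min at 37 °C, then NADPH regenerating system added. After 30 min, % parent remaining by HPLC-DAD (C18, MeOH/H2O 80:20) versus incubation without NADPH system.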
# [4] = Cytotoxicity against mouse N9 cells assessed as reduction in cell viability by measuring LDH release at 0.5 to 5 uM incubated for 24 hrs by LDH assay; assay type: toxicity, cell-based; conditions: n9, 24 h, dose 0.5-5 µM
# Method in brief: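 N9 cells (2 × 10^4/well) given compound at 0.5 or 5 μM, alone or with LPS (E. coli O111:B4, 100 ng/mL) added 30 min later, for 24 h at 37 °C. Released LDH measured in supernatant (30 min, room temperature, 490/630 nm). Expressed as % of untreated cells, mean ± SEM, at least three experiments in triplicate.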
# [5] = Cytotoxicity against mouse N9 cells assessed as reduction in cell viability incubated for 48 hrs by MTT assay; assay type: toxicity, cell-based
# Method in brief: (§1)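 MTT 0.5 mg/mL added for 3–4 h at 37 °C, formazan dissolved in DMSO/EtOH 1:1, absorbance read at 570 and 630 nm. Mean ± SD from at least two to three experiments in triplicate.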
# [6] = target: T2, fMet-Leu-Phe receptor (Homo sapiens, UniProt P21462); assay: Agonist activity at human FPR1 transfected in human HL-60 cells assessed as increase in calcium mobilization measured every 5 seconds for 240 secs by Fluo-4-AM dye based fluorescence assay; assay type: functional, cell-based
# T2 sequence (P21462 whole entry): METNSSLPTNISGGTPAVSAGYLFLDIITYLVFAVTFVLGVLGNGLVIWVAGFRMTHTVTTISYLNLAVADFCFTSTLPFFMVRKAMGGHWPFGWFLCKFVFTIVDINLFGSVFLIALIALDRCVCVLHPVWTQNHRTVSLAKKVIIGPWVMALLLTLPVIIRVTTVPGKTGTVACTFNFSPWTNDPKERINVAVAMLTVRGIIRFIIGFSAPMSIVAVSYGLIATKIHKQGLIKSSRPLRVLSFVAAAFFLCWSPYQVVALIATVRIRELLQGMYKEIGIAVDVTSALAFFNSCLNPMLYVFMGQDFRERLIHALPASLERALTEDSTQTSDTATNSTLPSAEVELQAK
# [7] = target: T3, N-formyl peptide receptor 2 (Homo sapiens) (UniProt P25090); assay: Agonist activity at human FPR2 transfected in HL-60 cells assessed as induction of intracellular calcium ions mobilization using WKYMVM as substrate preincubated for 10 mins followed by substrate addition and measured every 5 seconds for 240 secs by Fluo-4-AM dye based fluorescent assay relative to control; assay type: functional, cell-based; conditions: filed as agonist
# T3 sequence (whole entry): T1 sequence (P25090 whole entry)
# [8] = target: T2, fMet-Leu-Phe receptor; assay: Antagonist activity at human FPR1 transfected in human HL-60 cells assessed as inhibition of fMLF-induced intracellular calcium mobilization preincubated for 10 mins followed by fMLF addition and measured every 5 seconds for 240 secs by Fluo-4-AM dye based fluorescence assay; assay type: functional, cell-based
# [9] = Cytotoxicity against mouse N9 cells assessed as reduction in cell viability at 1 to 100 uM incubated for 48 hrs by MTT assay relative to control; assay type: toxicity, cell-based; conditions: n9, 48 h, dose 1-100 µM; method in brief: as §1
# [10] = Neurotoxicity against Sprague-Dawley rat primary microglial cells assessed as reduction in cell viability by measuring LDH release at 0.1 uM incubated for 24 hrs by LDH assay; assay type: toxicity, cell-based; conditions: microglia
# Method in brief: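 Sprague–Dawley rat neonatal cortical microglia (>95% Iba-1+), switched to 1% FBS medium 1 h before treatment. Compound 0.1 μM for 1 h, then LPS 100 ng/mL for 24 h; WRW4 10 μM given 30 min before in some sets, 0.1% vehicle. Supernatant LDH read at 540 nm, % of vehicle controls, mean ± SEM.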
Structure (SMILES),EC50 [1],IC50 [2],"remaining at 0.5 h, 10 µM [3]",Activity [4],EC50 at 48 h [5],EC50 [6],Efficacy [7],IC50 [8],Activity [9],Activity [10]
CC1(C)CN(C(=O)[C@@H](Cc2ccc(C#N)cc2)NC(=O)Nc2ccc(F)cc2)c2ccccc21,6.9 µM,16.4 µM,65%,,,,,,,
N#Cc1ccc(C[C@@H](NC(=O)Nc2ccc(F)cc2)C(=O)N2Cc3ccccc3C2)cc1,19.3 µM,,15%,,,,,,,
N#Cc1ccc(C[C@H](NC(=O)Nc2ccc(F)cc2)C(=O)N2CCc3ccccc3C2)cc1,0.24 µM,0.03 µM,6%,Non-Toxic,,,,,,
N#Cc1ccc(C[C@@H](NC(=O)Nc2ccc(F)cc2)C(=O)N2CCc3cc(F)ccc32)cc1,0.41 µM,3.4 µM,,,23.8 µM,1.8 µM,90%,,,
N#Cc1ccc(C[C@@H](NC(=O)Nc2ccc(F)cc2)C(=O)N2CCCC2)cc1,5.2 µM,16.5 µM,61%,,> 100 µM,26.4 µM,105%,43.9 µM,59%,
N#Cc1ccc(C[C@@H](NC(=O)Nc2ccc(F)cc2)C(=O)N2Cc3ccc(F)cc3C2)cc1,7.2 µM,,72%,,9.44 µM,5.6 µM,45%,,,
N#Cc1ccc(C[C@@H](NC(=O)Nc2ccc(F)cc2)C(=O)N2CCC(F)(F)CC2)cc1,,,62%,,> 100 µM,,,,40%,
N#Cc1ccc(C[C@H](NC(=O)Nc2ccc(F)cc2)C(=O)N2CCc3ccccc32)cc1,0.026 µM,0.01 µM,22%,Non-Toxic,,,,,,Non-Toxic
N#Cc1ccc(C[C@H](NC(=O)Nc2ccc(F)cc2)C(=O)NC2CCCCNC2=O)cc1 (stereo not given in full),0.17 µM,0.35 µM,85%,Non-Toxic,> 100 µM,0.78 µM,105%,3.5 µM,53%,
N#Cc1ccc(C[C@@H](NC(=O)Nc2ccc(F)cc2)C(=O)N2CCc3ccccc3C2)cc1,1.3 µM,3.5 µM,4%,,,,,,,
N#Cc1ccc(C[C@H](NC(=O)Nc2ccc(F)cc2)C(=O)N2CCCCC2)cc1,0.98 µM,12 µM,,,,,,,,
N#Cc1ccc(C[C@@H](NC(=O)Nc2ccc(F)cc2)C(=O)N2CCc3ccccc32)cc1,5.6 µM,3.9 µM,14%,,,,,,,
N#Cc1ccc(C[C@H](NC(=O)Nc2ccc(F)cc2)C(=O)NCC2(c3ccc(F)c(Cl)c3)CC2)cc1,,,,Non-Toxic,3.26 µM,,,,,
CC1(C)CN(C(=O)[C@H](Cc2ccc(C#N)cc2)NC(=O)Nc2ccc(F)cc2)Cc2cc(F)ccc21,1.6 µM,0.6 µM,34%,,,,,,,
N#Cc1ccc(C[C@H](NC(=O)Nc2ccc(F)cc2)C(=O)N2CCc3cccnc32)cc1,0.16 µM,0.14 µM,14%,,,,,,,
